# Measured values taken from ChEMBL document CHEMBL3632509, “Inhibition of Inflammatory and Neuropathic Pain by Targeting a Mu Opioid Receptor/Chemokine Receptor5 Heteromer (MOR-CCR5)” (J Med Chem, 2015).
# Calls of active or inactive are those of the source.
# How the values were obtained:
# [1] = test system: Mus musculus; assay: Antinociceptive activity in i.t dosed normal ICR-CD1 mouse assessed as withdrawal latency for radiant heat by tail flick assay; format: functional
# Method in brief: (§1)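 Male ICR-CD1 mice (17–25 g); LPS groups given LPS 1 mg/kg i.p. 24 h before testing, others untreated. Compound dissolved in 5% DMSO, diluted to <1% DMSO, given i.t. or i.c.v. in 5 µl to conscious mice. Radiant-heat tail flick, latency before and at peak time after drug, 10 s cut-off; %MPE = (test−control)/(10−control)×100. At least three groups of 8–10 mice per dose–response curve, each mouse used once.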
# [2] = test system: Mus musculus; assay: Antinociceptive activity in i.c.v dosed normal ICR-CD1 mouse assessed as withdrawal latency for radiant heat by tail flick assay; format: functional; method in brief: as §1
# [3] = test system: Mus musculus; assay: Selectivity ratio of ED50 for antinociceptive activity in i.c.v dosed ICR-CD1 mouse to ED50 for i.t dosed ICR-CD1 mouse; format: functional
# Method in brief: (§2)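 Ratios compare i.c.v. with i.t. dosing, or untreated mice with LPS-pretreated mice (1 mg/kg i.p., 24 h). All mice are male ICR-CD1.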
# [4] = test system: Mus musculus; assay: Toxicity in i.t dosed ICR-CD1 mouse at ED50 after 24 hrs; format: organism-based; settings: in vivo, icv_or_intrathecal
# Method in brief: (§3)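 Acute tolerance in male ICR-CD1 mice, either untreated or given LPS 1 mg/kg i.p. 24 h before testing. The ED80–90 dose is given i.t. or i.c.v. (5 µl, <1% DMSO) on day 1. The same dose is given again 24 h later to the same mouse and retested by radiant-heat tail flick (10 s cut-off, %MPE).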
# [5] = test system: Mus musculus; assay: Toxicity in i.c.v dosed ICR-CD1 mouse at ED50 after 24 hrs; format: organism-based; settings: in vivo, icv_or_intrathecal; method in brief: as §3
# [6] = test system: Mus musculus; assay: Antinociceptive activity in i.t dosed LPS-induced ICR-CD1 mouse thermal hyperalgesia model assessed as withdrawal latency for radiant heat by tail flick assay; format: functional; method in brief: as §1
# [7] = test system: Mus musculus; assay: Antinociceptive activity in i.c.v dosed LPS-induced ICR-CD1 mouse thermal hyperalgesia model assessed as withdrawal latency for radiant heat by tail flick assay; format: functional; method in brief: as §1
# [8] = test system: Mus musculus; assay: Toxicity in i.t dosed LPS-induced ICR-CD1 mouse thermal hyperalgesia model at ED50 after 24 hrs; format: organism-based; settings: in vivo, icv_or_intrathecal; method in brief: as §3
# [9] = test system: Mus musculus; assay: Toxicity in i.c.v dosed LPS-induced ICR-CD1 mouse thermal hyperalgesia model at ED50 after 24 hrs; format: organism-based; settings: in vivo, icv_or_intrathecal; method in brief: as §3
# [10] = test system: Mus musculus; assay: Selectivity ratio of ED50 for antinociceptive activity in i.c.v dosed LPS-induced ICR-CD1 mouse thermal hyperalgesia model to ED50 for i.t dosed LPS-induced ICR-CD1 mouse thermal hyperalgesia model; format: functional; method in brief: as §2
# [11] = test system: Mus musculus; assay: Antinociceptive activity in i.t dosed complete Freund's adjuvant-induced ICR-CD1 mouse mechanical hyperalgesia model by von Frey test; format: functional
# [12] = test system: Mus musculus; assay: Antinociceptive activity in normal ICR-CD1 mouse assessed as withdrawal latency for radiant heat at 1000 pmol, icv by tail flick assay; format: functional; method in brief: as §1
# [13] = species on record: Mus musculus; assay: Antinociceptive activity in LPS-induced ICR-CD1 mouse thermal hyperalgesia model assessed as withdrawal latency for radiant heat at 1000 pmol i.c.v by tail flick assay; format: functional; method in brief: as §1
# [14] = test system: Mus musculus; assay: Antinociceptive activity in i.t dosed LPS-induced ICR-CD1 mouse thermal hyperalgesia model assessed as withdrawal latency for radiant heat at ED50 after 24 hrs by tail flick assay; format: functional; method in brief: as §3
# [15] = test system: Mus musculus; assay: Antinociceptive activity in i.t dosed LPS-induced ICR-CD1 mouse thermal hyperalgesia model assessed as withdrawal latency for radiant heat by tail flick assay relative to TAK-220 and N-((4aS,7S,7aR,12bS)-4a,9-Dihydroxy-3-methyl-2,3,4,4a,5,6,7,7a-octahydro-1H-4,12-methanobenzofuro[3,2-e][…]-7-yl)-2-((3,7,17-trioxo-5-oxa-2,8,16-triazaoctadecan-18-yl)oxy)acetamide combination; format: functional
# [16] = species on record: Mus musculus; assay: Antinociceptive activity in normal ICR-CD1 mouse assessed as withdrawal latency for radiant heat at 500 pmol, it by tail flick assay; format: functional; method in brief: as §1
# [17] = test system: Mus musculus; assay: Antinociceptive activity in normal ICR-CD1 mouse assessed as withdrawal latency for radiant heat at 500 pmol, icv by tail flick assay; format: functional; method in brief: as §1
# [18] = species on record: Mus musculus; assay: Antinociceptive activity in LPS-induced ICR-CD1 mouse thermal hyperalgesia model assessed as withdrawal latency for radiant heat at 1000 pmol i.t by tail flick assay; format: functional; method in brief: as §1
# [19] = molecular target: C-C chemokine receptor type 5 (Homo sapiens) (UniProt P51681); assay: Antagonist activity at CCR5 receptor (unknown origin) expressed in HEK293 cells assessed as inhibition of CCl5-induced calcium release at 1 uM by FLIPR assay; format: functional, cell-based
# [20] = species on record: Mus musculus; assay: Antinociceptive activity in normal ICR-CD1 mouse assessed as withdrawal latency for radiant heat at 1000 pmol, it by tail flick assay; format: functional; method in brief: as §1
# [21] = test system: Mus musculus; assay: Antinociceptive activity in normal ICR-CD1 mouse assessed as withdrawal latency for radiant heat at 250 pmol, icv by tail flick assay; format: functional; method in brief: as §1
# [22] = species on record: Mus musculus; assay: Antinociceptive activity in LPS-induced ICR-CD1 mouse thermal hyperalgesia model assessed as withdrawal latency for radiant heat at 500 pmol i.c.v by tail flick assay; format: functional; method in brief: as §1
# [23] = test system: Mus musculus; assay: Antinociceptive activity in i.t dosed LPS-induced ICR-CD1 mouse thermal hyperalgesia model assessed as withdrawal latency for radiant heat by tail flick assay relative to morphine; format: functional
# [24] = test system: Mus musculus; assay: Selectivity ratio of ED50 for antinociceptive activity in i.t dosed normal ICR-CD1 mouse to ED50 for i.t dosed LPS-induced ICR-CD1 mouse thermal hyperalgesia model; format: functional; method in brief: as §2
# [25] = test system: Mus musculus; assay: Antinociceptive activity in i.t dosed LPS-induced ICR-CD1 mouse thermal hyperalgesia model assessed as withdrawal latency for radiant heat at ED50 by tail flick assay in presence of 45 mg/kg, ip minocycline; format: functional, organism-based
# Method in brief: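 Male ICR-CD1 mice get LPS 1 mg/kg i.p. and 24 h later minocycline HCl 45 mg/kg i.p. in distilled water. Test compound is given i.t. 4 h after minocycline. Antinociception is read by radiant-heat tail flick (10 s cut-off) as %MPE. The ED50 comes from a dose–response curve, groups of n=8.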
# C-C chemokine receptor type 5 (Homo sapiens), sequence (P51681 whole entry, looked up): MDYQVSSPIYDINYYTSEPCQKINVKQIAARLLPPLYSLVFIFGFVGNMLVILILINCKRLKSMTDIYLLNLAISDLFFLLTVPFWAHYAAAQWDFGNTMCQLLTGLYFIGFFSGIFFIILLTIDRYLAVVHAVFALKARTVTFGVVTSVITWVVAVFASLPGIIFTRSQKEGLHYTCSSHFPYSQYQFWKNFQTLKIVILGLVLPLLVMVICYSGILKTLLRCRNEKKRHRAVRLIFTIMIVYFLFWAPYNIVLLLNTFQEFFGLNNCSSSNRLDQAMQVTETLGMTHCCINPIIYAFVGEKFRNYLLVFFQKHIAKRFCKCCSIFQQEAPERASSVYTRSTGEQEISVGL
Structure (SMILES),ED50 [1] [pmol],Ratio ED50 [3],Activity [4],ED50 [6] [pmol],ED50 [7] [pmol],Activity [8],Activity [9],Ratio ED50 [10],MPE [13] [%],Selectivity Index [15],also measured
CNC(=O)COCC(=O)NCCCCCCCNC(=O)COCC(=O)N[C@H]1CC[C@@]2(O)[C@H]3Cc4ccc(O)c5c4[C@@]2(CCN3C)[C@H]1O5,113.3,0.95,Toxic,21.29,168.9,Toxic,Toxic,7.93,–,–,ED50 [2]: 108.2 pmol; Activity [5]: Toxic
CN1CC[C@]23c4c5ccc(O)c4O[C@H]2[C@@H](O)C=C[C@H]3[C@H]1C5 [MORPHINE],27,11,–,35,–,–,–,8,–,–,ED50 [11]: 15 pmol
Cc1ccc(N(CCCN2CCC(Cc3ccc(C(N)=O)cc3)CC2)C(=O)C2CCN(C(=O)COCC(=O)NCCCCCCCCCNC(=O)COCC(=O)N[C@H]3CC[C@@]4(O)[C@H]5Cc6ccc(O)c7c6[C@@]4(CCN5C)[C@H]3O7)CC2)cc1Cl,15.83,63.98,Non-toxic,8.43,–,–,–,118.62,63.1,6.2,MPE [12]: 54.5%; MPE [14]: 24%
CNC(=O)COCC(=O)NCCCCCCCNC(=O)COCC(=O)N1CCC(C(=O)N(CCCN2CCC(Cc3ccc(C(N)=O)cc3)CC2)c2ccc(C)c(Cl)c2)CC1,–,–,–,–,–,–,–,–,51.9,–,MPE [16]: 28.1%; MPE [17]: 43.9%; MPE [18]: 32.4%
Cc1ccc(N(CCCN2CCC(Cc3ccc(C(N)=O)cc3)CC2)C(=O)C2CCN(C(=O)COCC(=O)NCCCCCNC(=O)COCC(=O)N[C@H]3CC[C@@]4(O)[C@H]5Cc6ccc(O)c7c6[C@@]4(CCN5C)[C@H]3O7)CC2)cc1Cl,370.6,3.14,Toxic,10.92,187.1,Non-toxic,Toxic,6.38,–,4.8,ED50 [2]: 358.2 pmol; Activity [5]: Toxic
Cc1ccc(N(CCCN2CCC(Cc3ccc(C(N)=O)cc3)CC2)C(=O)C2CCN(C(=O)COCC(=O)NCCCCCCCCCCCCNC(=O)COCC(=O)N[C@H]3CC[C@@]4(O)[C@H]5Cc6ccc(O)c7c6[C@@]4(CCN5C)[C@H]3O7)CC2)cc1Cl,336.9,2.97,Toxic,122.7,–,Toxic,–,–,55.7,0.4,MPE [12]: 27.6%
CNC(=O)COCC(=O)N1CCC(C(=O)N(CCCN2CCC(Cc3ccc(C(N)=O)cc3)CC2)c2ccc(C)c(Cl)c2)CC1,–,–,–,–,–,–,–,–,–,–,Activity [19]: Active
CC(=O)N1CCC(C(=O)N(CCCN2CCC(Cc3ccc(C(N)=O)cc3)CC2)c2ccc(C)c(Cl)c2)CC1,–,1,–,–,–,–,–,6.48,7.6,–,Activity [19]: Active; MPE [20]: 34.2%; MPE [12]: 26.2%; MPE [18]: 49%
Cc1ccc(N(CCCN2CCC(Cc3ccc(C(N)=O)cc3)CC2)C(=O)C2CCN(C(=O)COCC(=O)NCCCCCCCNC(=O)COCC(=O)N[C@H]3CC[C@@]4(O)[C@H]5Cc6ccc(O)c7c6[C@@]4(CCN5C)[C@H]3O7)CC2)cc1Cl,166.4,1.5,Toxic,11.41,692.4,Non-toxic,Toxic,60.68,–,4.5,MPE [21]: 35.9%
Cc1ccc(N(CCCN2CCC(Cc3ccc(C(N)=O)cc3)CC2)C(=O)C2CCN(C(=O)COCC(=O)NCCCCCCCCCCNC(=O)COCC(=O)N[C@H]3CC[C@@]4(O)[C@H]5Cc6ccc(O)c7c6[C@@]4(CCN5C)[C@H]3O7)CC2)cc1Cl,45.75,–,Non-toxic,0.01461,–,Non-toxic,–,–,–,3559,MPE [17]: 49.7%; MPE [22]: 41.1%; fold change (FC) [23]: 1500; Selectivity Index [24]: 3000; Activity [25]: inactive
Cc1ccc(N(CCCN2CCC(Cc3ccc(C(N)=O)cc3)CC2)C(=O)C2CCN(C(=O)COCC(=O)NCCNC(=O)COCC(=O)N[C@H]3CC[C@@]4(O)[C@H]5Cc6ccc(O)c7c6[C@@]4(CCN5C)[C@H]3O7)CC2)cc1Cl,32.34,3.29,Non-toxic,10.6,56.41,Non-toxic,Toxic,5.32,–,4.9,ED50 [2]: 106.6 pmol; Activity [5]: Toxic
